Laboratory results taken from ChEMBL document CHEMBL2406965, “Optimization of N-benzoylindazole derivatives as inhibitors of human neutrophil elastase” (J Med Chem, 2013).
Activity calls are given as the source filed them. No cut-off for these calls is given here.

Key:
Neutrophil elastase = biological target: T1, Neutrophil elastase (Homo sapiens, UniProt P08246); experiment: Inhibition of human neutrophil elastase using N-methylsuccinyl-Ala-Ala-Pro-Val-7-amino-4-methylcoumarin as substrate measured every 30 seconds for 10 mins by fluorescence microplate reader analysis
T1 sequence (P08246 whole entry): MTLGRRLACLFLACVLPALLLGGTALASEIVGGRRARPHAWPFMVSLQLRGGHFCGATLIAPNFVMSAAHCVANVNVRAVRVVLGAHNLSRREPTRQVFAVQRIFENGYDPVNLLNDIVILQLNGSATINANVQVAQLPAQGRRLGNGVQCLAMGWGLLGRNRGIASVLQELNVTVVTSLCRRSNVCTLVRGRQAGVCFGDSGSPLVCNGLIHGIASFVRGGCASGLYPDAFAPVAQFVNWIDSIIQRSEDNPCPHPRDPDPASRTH

Plasma kallikrein [1] = biological target: T2, Plasma kallikrein (Homo sapiens, UniProt P03952); experiment: Inhibition of human plasma kallikrein using benzyloxycarbonyl-Phe-Arg-7-amino-4-methylcoumarin as substrate at 50 uM by fluorescence microplate reader analysis
Prothrombin = Prothrombin (Homo sapiens, UniProt P00734); experiment: Inhibition of human plasma thrombin using benzonyl-Phe-Val-Arg-7-amino-4-methylcoumarin as substrate by fluorescence microplate reader analysis
[2] = biological target: T3, Urokinase-type plasminogen activator (Homo sapiens, UniProt P00749); experiment: Inhibition of human urokinase using benzyloxycarbonyl-Gly-Gly-Arg-7-amino-4-methylcoumarin as substrate by fluorescence microplate reader analysis
Chymotrypsinogen B = Chymotrypsinogen B (Homo sapiens, UniProt P17538); experiment: Inhibition of human pancreatic chymotrypsin using Suc-Ala-Ala-Pro-7-amino-4-methylcoumarin as substrate by fluorescence microplate reader analysis
[3] = Half life in phosphate buffer at pH 7.3; type: physicochemical
[4] = biological target: Cathepsin D (Homo sapiens) (UniProt P07339); experiment: Inhibition of human spleen cathepsin D using MOCAc-Gly-Lys-Pro-Ile-Leu-Phe-Phe-Arg-Leu-Lys (Dnp)-D-Arg-NH2 as substrate at 50 uM by fluorescence microplate reader analysis
Summary of the method: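 Cathepsin D from human spleen, 0.1 U/mL, in 0.1 M sodium acetate pH 5.0 with 5 μM MOCAc peptide substrate, 25 °C. Highest compound concentration tested 50 μM.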

[5] = biological target: T4, Neutrophil elastase (Homo sapiens) (UniProt P08246); experiment: Inhibition of human neutrophil elastase using N-methylsuccinyl-Ala-Ala-Pro-Val-7-amino-4-methylcoumarin as substrate at 5 uM after 4 hrs by fluorescence microplate reader analysis
T4 sequence (whole entry): T1 sequence (P08246 whole entry)

[6] = biological target: T4, Neutrophil elastase (Homo sapiens); experiment: Reversible inhibition of human neutrophil elastase using N-methylsuccinyl-Ala-Ala-Pro-Val-7-amino-4-methylcoumarin as substrate at 5 uM after 1 to 2 hrs by fluorescence microplate reader analysis
Plasma kallikrein [7] = biological target: T2, Plasma kallikrein; experiment: Inhibition of human plasma kallikrein using benzyloxycarbonyl-Phe-Arg-7-amino-4-methylcoumarin as substrate by fluorescence microplate reader analysis
[8] = biological target: T4, Neutrophil elastase (Homo sapiens); experiment: Competitive inhibition of human neutrophil elastase using N-methylsuccinyl-Ala-Ala-Pro-Val-7-amino-4-methylcoumarin as substrate by Lineweaver-Burk plot analysis
[9] = biological target: T4, Neutrophil elastase (Homo sapiens); experiment: Inhibition of human neutrophil elastase using N-methylsuccinyl-Ala-Ala-Pro-Val-7-amino-4-methylcoumarin as substrate at 5 uM after 5 hrs by fluorescence microplate reader analysis
[10] = biological target: T3, Urokinase-type plasminogen activator; experiment: Inhibition of human urokinase using benzyloxycarbonyl-Gly-Gly-Arg-7-amino-4-methylcoumarin as substrate at 50 uM by fluorescence microplate reader analysis
[11] = biological target: T4, Neutrophil elastase (Homo sapiens); experiment: Inhibition of human neutrophil elastase using N-methylsuccinyl-Ala-Ala-Pro-Val-7-amino-4-methylcoumarin as substrate at 50 uM measured every 30 seconds for 10 mins by fluorescence microplate reader analysis

Cathepsin D (Homo sapiens), sequence (P07339 65-162 limits assumed): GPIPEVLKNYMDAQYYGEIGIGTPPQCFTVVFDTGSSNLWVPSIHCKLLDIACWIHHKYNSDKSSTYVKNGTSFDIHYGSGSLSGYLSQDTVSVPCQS
Cathepsin D (Homo sapiens), sequence (P07339 169-412 limits assumed): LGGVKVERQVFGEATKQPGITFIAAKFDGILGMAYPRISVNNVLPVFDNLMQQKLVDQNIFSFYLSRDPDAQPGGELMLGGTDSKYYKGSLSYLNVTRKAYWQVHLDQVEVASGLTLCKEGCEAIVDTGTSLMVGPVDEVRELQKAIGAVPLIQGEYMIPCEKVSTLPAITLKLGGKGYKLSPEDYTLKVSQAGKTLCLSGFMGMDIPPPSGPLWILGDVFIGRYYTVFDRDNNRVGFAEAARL
Chymotrypsinogen B, sequence (P17538 34-164 limits assumed, other chains not shown): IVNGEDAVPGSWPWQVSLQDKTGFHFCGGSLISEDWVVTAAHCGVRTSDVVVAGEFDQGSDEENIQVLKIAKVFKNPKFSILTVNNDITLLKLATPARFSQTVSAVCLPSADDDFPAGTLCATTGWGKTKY
Chymotrypsinogen B, sequence (P17538 167-263 limits assumed, other chains not shown): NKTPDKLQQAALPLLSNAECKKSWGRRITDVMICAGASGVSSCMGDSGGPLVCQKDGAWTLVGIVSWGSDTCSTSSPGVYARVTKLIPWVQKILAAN
T2 sequence (P03952 20-390 limits assumed): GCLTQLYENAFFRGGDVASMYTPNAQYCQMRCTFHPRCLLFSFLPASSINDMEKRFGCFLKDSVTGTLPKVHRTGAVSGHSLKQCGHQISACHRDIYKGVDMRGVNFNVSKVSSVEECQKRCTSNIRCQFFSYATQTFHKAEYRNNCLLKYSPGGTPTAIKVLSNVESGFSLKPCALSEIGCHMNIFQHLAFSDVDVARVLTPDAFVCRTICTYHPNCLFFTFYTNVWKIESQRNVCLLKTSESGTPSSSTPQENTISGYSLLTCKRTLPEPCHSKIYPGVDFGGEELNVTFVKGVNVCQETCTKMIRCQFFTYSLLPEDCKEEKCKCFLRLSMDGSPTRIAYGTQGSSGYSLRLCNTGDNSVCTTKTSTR
T2 sequence (P03952 391-638 limits assumed): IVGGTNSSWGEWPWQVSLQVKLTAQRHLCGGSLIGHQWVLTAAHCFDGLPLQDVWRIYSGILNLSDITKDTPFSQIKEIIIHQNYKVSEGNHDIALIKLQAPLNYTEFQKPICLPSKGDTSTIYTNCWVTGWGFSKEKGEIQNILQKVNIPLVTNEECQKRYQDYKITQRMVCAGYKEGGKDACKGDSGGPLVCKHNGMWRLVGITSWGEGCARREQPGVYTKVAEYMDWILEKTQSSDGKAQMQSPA

Question: Which IC50 (Neutrophil elastase) does the source give for `COC(=O)c1nn(C(=O)c2ccsc2)c2ccc([N+](=O)[O-])cc12` here?
Answer: 50 nM

Question: For `COC(=O)c1nn(C(=O)c2cccc(C)c2)c2ccc(Br)cc12`, which inhibition (Plasma kallikrein [1]) is on record?
Answer: inactive

Question: And the IC50 (Neutrophil elastase)?
Answer: 80 nM

Question: For `CCCC(=O)Nc1ccc2c(c1)c(C(=O)OCC)nn2C(=O)c1cccc(C)c1`, which IC50 (Neutrophil elastase) is on record?
Answer: 50 nM

Question: With `CCOC(=O)c1nn(C(=O)c2ccsc2)c2ccc(Br)cc12` as the compound, how does the IC50 (Neutrophil elastase) read?
Answer: 260 nM

Question: For `Cc1cccc(C(=O)n2nc(C#N)c3ccccc32)c1`, which IC50 (Prothrombin) is on record?
Answer: 1900 nM

Question: What about the IC50 [2] of the same compound?
Answer: 6600 nM

Question: And the inhibition (Plasma kallikrein [1])?
Answer: inactive

Question: What about the IC50 (Chymotrypsinogen B) of the same compound?
Answer: 66 nM

Question: Which IC50 (Prothrombin) does the source give for `COC(=O)c1nn(C(=O)c2cccc(C)c2)c2cc([N+](=O)[O-])ccc12` here?
Answer: 640 nM

Question: And the IC50 [2]?
Answer: 310 nM

Question: And the inhibition (Plasma kallikrein [1])?
Answer: inactive

Question: And the IC50 (Chymotrypsinogen B)?
Answer: 38 nM

Question: And the IC50 (Neutrophil elastase)?
Answer: 20 nM

Question: What about the t1/2 [3] of the same compound?
Answer: 41.5 min

Question: And the inhibition [4]?
Answer: inactive

Question: For `CCOC(=O)c1nn(C(=O)c2ccccc2)c2ccc(OC)cc12`, which IC50 (Neutrophil elastase) is on record?
Answer: 80 nM

Question: Which results are given for `CCOC(=O)c1nn(C(=O)c2cccc(C)c2)c2ccc(NC(C)=O)cc12`?
Answer: IC50 (Prothrombin): 310 nM; IC50 [2]: 13700 nM; inhibition (Plasma kallikrein [1]): inactive; IC50 (Neutrophil elastase): 30 nM; t1/2 [3]: 78.8 min; inhibition [5]: Active; inhibition [4]: inactive

Question: With `CCOC(=O)c1nn(C(=O)c2cccc(C)c2)c2ccc(OC)cc12` as the compound, how does the IC50 (Neutrophil elastase) read?
Answer: 140 nM

Question: Which IC50 (Prothrombin) does the source give for `CCOC(=O)c1nn(C(=O)c2cccc(C)c2)c2ccc(NC(=O)CC)cc12` here?
Answer: 39 nM

Question: What about the IC50 [2] of the same compound?
Answer: 14800 nM

Question: What about the inhibition (Plasma kallikrein [1]) of the same compound?
Answer: inactive

Question: What about the IC50 (Chymotrypsinogen B) of the same compound?
Answer: 140 nM

Question: For `CCOC(=O)c1nn(C(=O)c2cccc(C)c2)c2ccc(N(C)C)cc12`, which IC50 (Neutrophil elastase) is on record?
Answer: 140 nM

Question: For `CCOC(=O)c1nn(C(=O)c2cccc(C)c2)c2ccc(OC(F)(F)F)cc12`, which IC50 (Neutrophil elastase) is on record?
Answer: 110 nM

Question: For `CCOC(=O)c1nn(C(=O)c2cccc(C)c2)c2ccc([N+](=O)[O-])cc12`, which IC50 (Prothrombin) is on record?
Answer: 480 nM

Question: And the IC50 [2]?
Answer: 1500 nM

Question: What about the inhibition (Plasma kallikrein [1]) of the same compound?
Answer: inactive

Question: What about the IC50 (Chymotrypsinogen B) of the same compound?
Answer: 40 nM

Question: Which results are given for `COC(=O)c1nn(C(=O)c2ccccc2)c2ccc([N+](=O)[O-])cc12`?
Answer: IC50 (Prothrombin): 830 nM; IC50 [2]: 620 nM; IC50 (Chymotrypsinogen B): 31 nM; inhibition [6]: Active; IC50 (Neutrophil elastase): 30 nM; t1/2 [3]: 37.9 min; IC50 (Plasma kallikrein [7]): 11200 nM; inhibition [4]: inactive

Question: With `COC(=O)c1nn(C(=O)c2ccsc2)c2ccc(Br)cc12` as the compound, how does the IC50 (Neutrophil elastase) read?
Answer: 160 nM

Question: For `N#Cc1nn(C(=O)c2ccccc2)c2ccccc12`, which IC50 (Neutrophil elastase) is on record?
Answer: 40 nM

Question: Which IC50 (Neutrophil elastase) does the source give for `CCOC(=O)c1nn(C(=O)c2ccccc2)c2ccc([N+](=O)[O-])cc12` here?
Answer: 20 nM

Question: With `COC(=O)c1nn(C(=O)c2cccc(C)c2)c2ccc([N+](=O)[O-])cc12` as the compound, how does the IC50 (Prothrombin) read?
Answer: 1100 nM

Question: And the IC50 [2]?
Answer: 440 nM

Question: What about the inhibition (Plasma kallikrein [1]) of the same compound?
Answer: inactive

Question: What about the t1/2 [3] of the same compound?
Answer: 47.8 min

Question: And the inhibition [5]?
Answer: Active

Question: What about the inhibition [4] of the same compound?
Answer: inactive

Question: For `COC(=O)c1nn(C(=O)c2cccc(OC)c2)c2ccc(Br)cc12`, which inhibition (Plasma kallikrein [1]) is on record?
Answer: inactive

Question: With `CCOC(=O)c1nn(C(=O)c2ccsc2)c2ccc([N+](=O)[O-])cc12` as the compound, how does the IC50 (Prothrombin) read?
Answer: 370 nM

Question: And the IC50 [2]?
Answer: 25300 nM

Question: What about the inhibition (Plasma kallikrein [1]) of the same compound?
Answer: inactive

Question: And the IC50 (Chymotrypsinogen B)?
Answer: 46 nM

Question: And the inhibition [6]?
Answer: Active

Question: And the IC50 (Neutrophil elastase)?
Answer: 30 nM

Question: What about the t1/2 [3] of the same compound?
Answer: 32.8 min

Question: And the inhibition [4]?
Answer: inactive

Question: What does the source list for `CCOC(=O)c1nn(C(=O)c2cccc(C)c2)c2ccc(NC(=O)C3CC3)cc12`?
Answer: IC50 (Prothrombin): 160 nM; inhibition [8]: Active; inhibition (Plasma kallikrein [1]): inactive; IC50 (Chymotrypsinogen B): 370 nM; inhibition [9]: Active; IC50 (Neutrophil elastase): 12 nM; t1/2 [3]: 51.7 min; inhibition [4]: inactive; inhibition [10]: inactive

Question: Which results are given for `CCOC(=O)c1nn(C(=O)c2cccc(OC)c2)c2ccc([N+](=O)[O-])cc12`?
Answer: IC50 (Prothrombin): 82 nM; IC50 [2]: 480 nM; inhibition (Plasma kallikrein [1]): inactive; IC50 (Chymotrypsinogen B): 21 nM

Question: Which inhibition [11] does the source give for `COC(=O)c1nn(C(=O)c2cccc(C)c2)c2c([N+](=O)[O-])cccc12` here?
Answer: inactive
